The source made the active and inactive calls. No cut-off for these calls is given here.
Assays:
OVCAR-5 [1] = assay: Cytotoxicity against human OVCAR5 cells assessed as cell growth at 10 uM after 48 hrs by SRB assay; type: functional; details: OVCAR-5, 48 h, read-out: Activity
Summary of the method: (§1)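 NCI primary single-dose screen at 10^-5 M against the full panel of about 60 human tumor cell lines. Cells were in RPMI-1640 with 5% fetal calf serum and 2 mM L-glutamine and preincubated 24 h. Compound was given in DMSO with 48 h exposure. Growth was estimated by sulforhodamine B protein assay.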

OVCAR-3 = assay: Antitumor activity against human OVCAR3 cells implanted in mouse dosed qd for 4 days by formazan dye-based hollow fiber assay; type: functional, organism-based
Summary of the method: (§2)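 Cells grown inside polyvinylidene fluoride hollow fibers; each line implanted into both intraperitoneal and subcutaneous compartments in mice. Compound given ip at two doses on a QD x 4 schedule. Fibers then recovered and viable cell mass measured by formazan dye conversion. Scored 2 per dose giving ≥50% reduction in viable cell mass (%T/C 50).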

U-251 [2] = assay: Antitumor activity against human U251 cells implanted in mouse dosed qd for 4 days by formazan dye-based hollow fiber assay; type: functional, organism-based; summary of the method: as §2
SNB-75 = assay: Cytotoxicity against human SNB75 cells after 48 hrs by SRB assay; type: functional; details: SNB-75, 48 h
Summary of the method: (§3)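 NCI 60-cell-line five-dose screen. Cells were grown in 1640 medium with 5% fetal calf serum and 2 mM L-glutamine, with inoculum density set by cell line, and pre-incubated 24 h. Compound in DMSO was added at 10^-4 to 10^-8 M (10-fold steps) with 48 h continuous exposure. Growth was read by SRB protein assay, and GI50, TGI and LC50 were derived from dose-response.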

786-0 [3] = assay: Cytotoxicity against human 786-0 cells assessed as cell growth at 10 uM after 48 hrs by SRB assay; type: functional; details: 786-0, 48 h, read-out: Activity
Summary of the method: (§4)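 NCI primary single-dose screen at 10^-5 M against the ~60 human tumour cell line panel. Cells grown in RPMI-1640 with 5% fetal calf serum and 2 mM L-glutamine and pre-incubated 24 h before compound addition. Compound added from DMSO solution with 48 h exposure. Growth read by sulforhodamine B protein staining.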

NCI/ADR-RES = assay: Cytotoxicity against human NCI/ADR-RES cells after 48 hrs by SRB assay; type: functional
Summary of the method: (§5)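 NCI five-dose screen on the ~60-line human tumor panel. Cells grown in RPMI-1640 with 5% fetal calf serum and 2 mM L-glutamine, seeded at line-dependent density and preincubated 24 h. Compound added from DMSO at 10-fold dilutions from 10^-4 to 10^-8 M, continuous exposure 48 h. Growth read by sulforhodamine B protein stain. GI50, TGI and LC50 derived per line.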

ACHN = assay: Cytotoxicity against human ACHN cells after 48 hrs by SRB assay; type: functional
Summary of the method: (§6)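 NCI ~60-line panel in RPMI-1640 with 5% fetal calf serum and 2 mM L-glutamine, pre-incubated 24 h. Compound in DMSO tested at five 10-fold concentrations (10^-4 to 10^-8 M) with 48 h continuous exposure. Growth measured by sulforhodamine B protein assay. GI50 (50% net growth inhibition), TGI (total inhibition) and LC50 (50% net cell death) derived from dose-response.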

LOX IMVI = assay: Antitumor activity against human LOXIMVI cells implanted in mouse dosed qd for 4 days by formazan dye-based hollow fiber assay; type: functional, organism-based; summary of the method: as §2
RPMI-8226 = assay: Cytotoxicity against human RPMI8226 cells after 48 hrs by SRB assay; type: functional; details: RPMI-8226, 48 h; summary of the method: as §5
COLO 205 = assay: Antitumor activity against human COLO205 cells implanted in mouse dosed qd for 4 days by formazan dye-based hollow fiber assay; type: functional, organism-based; summary of the method: as §2
HCT-15 = assay: Cytotoxicity against human HCT15 cells assessed as cell growth at 10 uM after 48 hrs by SRB assay; type: functional; details: HCT-15, 48 h, read-out: Activity; summary of the method: as §4
OVCAR-5 [4] = assay: Cytotoxicity against human OVCAR5 cells after 48 hrs by SRB assay; type: functional; details: OVCAR-5, 48 h; summary of the method: as §5
Malme-3M = assay: Cytotoxicity against human MALME-3M cells assessed as cell growth at 10 uM after 48 hrs by SRB assay; type: functional; details: read-out: Activity; summary of the method: as §1
UO-31 = assay: Cytotoxicity against human UO31 cells after 48 hrs by SRB assay; type: functional; details: UO-31, 48 h; summary of the method: as §3
786-0 [5] = assay: Cytotoxicity against human 786-0 cells after 48 hrs by SRB assay; type: functional; details: 786-0, 48 h; summary of the method: as §6
SF-295 = assay: Antitumor activity against human SF295 cells implanted in mouse dosed qd for 4 days by formazan dye-based hollow fiber assay; type: functional, organism-based; summary of the method: as §2
NCI-H322M [6] = assay: Cytotoxicity against human NCI-H322M cells after 48 hrs by SRB assay; type: functional; summary of the method: as §5
SW-620 = assay: Antitumor activity against human SW620 cells implanted in mouse dosed qd for 4 days by formazan dye-based hollow fiber assay; type: functional, organism-based; summary of the method: as §2
NCI-H322M [7] = assay: Cytotoxicity against human NCI-H322M cells assessed as cell growth at 10 uM after 48 hrs by SRB assay; type: functional; details: read-out: Activity; summary of the method: as §1
SK-MEL-2 = assay: Cytotoxicity against human SK-MEL-2 cells assessed as cell growth at 10 uM after 48 hrs by SRB assay; type: functional; details: SK-MEL-2, 48 h, read-out: Activity
Summary of the method: (§7)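 NCI primary one-dose screen at 10^-5 M against the full panel of about 60 human tumour cell lines, run to the NCI Drug Evaluation Branch protocol.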

TK-10 = assay: Cytotoxicity against human TK10 cells after 48 hrs by SRB assay; type: functional; details: TK-10, 48 h; summary of the method: as §3
UACC-62 = assay: Cytotoxicity against human UACC62 cells after 48 hrs by SRB assay; type: functional; details: UACC-62, 48 h; summary of the method: as §3
U-251 [8] = assay: Cytotoxicity against human U251 cells assessed as cell growth at 10 uM after 48 hrs by SRB assay; type: functional; details: U-251, 48 h, read-out: Activity; summary of the method: as §7
EKVX = assay: Cytotoxicity against human EKVX cells assessed as cell growth at 10 uM after 48 hrs by SRB assay; type: functional; details: read-out: Activity; summary of the method: as §4
A549 = assay: Cytotoxicity against human A549/ATCC cells after 48 hrs by SRB assay; type: functional; details: A549, 48 h; summary of the method: as §6

## CCc1ccc(-c2ccc(=O)n(-c3ccc(S(N)(=O)=O)cc3)n2)cc1
OVCAR-5 [1]
  growth at 10 µM: 91.6%
OVCAR-3
  Activity: inactive
U-251 [2]
  Activity: inactive
SNB-75
  LC50: > 100 µM
SNB-75; read-out: GI50
  GI50: 1.76 µM
SNB-75; read-out: pGI50 (converted)
  GI50: 1.74 µM
SNB-75; read-out: pTGI (converted)
  TGI: 28.8 µM
786-0 [3]
  growth at 10 µM: 50%
NCI/ADR-RES
  LC50: > 100 µM
NCI/ADR-RES; read-out: GI50
  GI50: 0.314 µM
NCI/ADR-RES; read-out: pGI50 (converted)
  GI50: 0.316 µM
NCI/ADR-RES; read-out: pTGI (converted)
  TGI: 12.9 µM
ACHN
  GI50: 10.5 µM
ACHN; read-out: pLC50 (the source's name) (converted)
  CC50: > 100 µM
ACHN; read-out: pTGI
  TGI: > 100 µM
LOX IMVI
  Activity: inactive
RPMI-8226
  LC50: > 100 µM
RPMI-8226; read-out: GI50
  GI50: 0.479 µM
RPMI-8226; read-out: pGI50 (converted)
  GI50: 0.479 µM
RPMI-8226; read-out: pTGI (converted)
  TGI: 8.51 µM
COLO 205
  Activity: inactive
HCT-15
  growth at 10 µM: 29.7%
OVCAR-5 [4]
  LC50: > 100 µM
OVCAR-5 [4]; read-out: GI50
  GI50: 41.4 µM
OVCAR-5 [4]; read-out: pGI50 (converted)
  GI50: 41.7 µM
OVCAR-5 [4]; read-out: pTGI
  TGI: > 100 µM
Malme-3M
  growth at 10 µM: 35.6%
UO-31
  LC50: > 100 µM
UO-31; read-out: GI50
  GI50: > 100 µM
UO-31; read-out: pGI50 (converted)
  GI50: > 100 µM
UO-31; read-out: pTGI
  TGI: > 100 µM
786-0 [5]
  LC50 (50% net cell kill): > 100 µM
786-0 [5]; read-out: GI50
  GI50: 10.2 µM
786-0 [5]; read-out: pGI50 (converted)
  GI50: 10.2 µM
786-0 [5]; read-out: pTGI (converted)
  TGI: 63.1 µM
SF-295
  Activity: inactive
NCI-H322M [6]
  LC50: > 100 µM
NCI-H322M [6]; read-out: GI50
  GI50: 14.3 µM
NCI-H322M [6]; read-out: pGI50 (converted)
  GI50: 14.1 µM
NCI-H322M [6]; read-out: pTGI (converted)
  TGI: 100 µM
SW-620
  Activity: inactive
NCI-H322M [7]
  growth at 10 µM: 115%
SK-MEL-2
  growth at 10 µM: 1.5%
TK-10
  LC50: 77.6 µM
TK-10; read-out: GI50
  GI50: 10.8 µM
TK-10; read-out: pGI50 (converted)
  GI50: 11 µM
TK-10; read-out: pTGI (converted)
  TGI: 28.8 µM
UACC-62
  LC50: > 100 µM
UACC-62; read-out: GI50
  GI50: 0.724 µM
UACC-62; read-out: pGI50 (converted)
  GI50: 0.724 µM
UACC-62; read-out: pTGI
  TGI: > 100 µM
U-251 [8]
  growth at 10 µM: 35%
EKVX
  growth at 10 µM: 69.1%
A549
  LC50: > 100 µM
A549; read-out: GI50
  GI50: 2.58 µM
A549; read-out: pGI50 (converted)
  GI50: 2.57 µM
A549; read-out: pTGI
  TGI: > 100 µM
